# Source: ChEMBL document CHEMBL4330127, “Discovery of Novel Pyruvate Dehydrogenase Kinase 4 Inhibitors for Potential Oral Treatment of Metabolic Diseases” (J Med Chem, 2019)
# Calls of active or inactive are those of the source. The rule behind the calls is not given here.
# Key:
# [1] = Half life in human liver microsomes at 1 uM preincubated for 5 mins followed by NADPH/UDPGA addition by LC-MS/MS analysis; format: ADME, Microsome
# In short: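 Pooled human liver microsomes (1.0 mg/mL) were preincubated with substrate (1 μM) at 37 °C for 5 min. NADPH and UDPGA were added and samples taken at 10, 20, 40 and 60 min. Reactions were quenched with acetonitrile, centrifuged, and the supernatant quantified by LC-MS/MS. Buspirone served as positive control.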
# [2] = Drug metabolism in human liver microsomes assessed as hydroxyl metabolite formation at 100 uM preincubated for 5 mins followed by NADPH/UDPGA addition and measured up to 2 hrs by LC-MS/MS analysis; format: ADME, Microsome
# In short: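 Pooled human liver microsomes (1.0 mg/mL) were mixed with alamethicin (25 μg/mg protein) and kept on ice for 15 min. Substrate (100 μM) was added and the mix preincubated 5 min at 37 °C. NADPH (1.3 mM) and UDPGA (5 mM) were then added and incubation ran 2 h with agitation. The reaction was stopped with ice-cold acetonitrile, centrifuged, and the supernatant analysed by LC-MS/MS (ESI positive, transition 358.2 → 84.1).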
# Cytochrome P450 2D6 = Cytochrome P450 2D6 (Homo sapiens, UniProt P10635); experiment: Inhibition of CYP2D6 in human liver microsomes assessed as reduction in dextromethorphan O-demethylation by tandem mass spectrometry analysis; format: ADME
# Chain of Cytochrome P450 2D6 (P10635 whole entry): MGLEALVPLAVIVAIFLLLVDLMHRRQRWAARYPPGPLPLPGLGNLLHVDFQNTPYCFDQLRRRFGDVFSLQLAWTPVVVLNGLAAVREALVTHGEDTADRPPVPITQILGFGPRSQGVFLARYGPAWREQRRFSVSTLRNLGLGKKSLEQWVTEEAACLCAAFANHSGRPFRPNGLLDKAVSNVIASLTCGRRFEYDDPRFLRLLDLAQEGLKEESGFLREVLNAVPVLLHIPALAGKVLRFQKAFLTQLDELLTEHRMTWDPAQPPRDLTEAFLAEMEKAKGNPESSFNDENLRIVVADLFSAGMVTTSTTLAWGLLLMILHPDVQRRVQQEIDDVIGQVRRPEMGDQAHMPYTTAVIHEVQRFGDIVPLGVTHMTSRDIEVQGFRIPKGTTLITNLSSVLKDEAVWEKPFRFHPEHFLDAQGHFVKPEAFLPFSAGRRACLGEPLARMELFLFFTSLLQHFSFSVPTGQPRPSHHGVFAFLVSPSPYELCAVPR
# In short: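 Pooled human liver microsomes incubated with compound at 0–50 μM final; CYP probe activities (phenacetin O-deethylation for 1A2, tolbutamide 4-hydroxylation for 2C9, omeprazole hydroxylation for 2C19, dextromethorphan O-demethylation for 2D6) run as a cocktail incubation and quantified by tandem MS; duplicates; IC50 derived.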
# HFL1 = experiment: Cytotoxicity against HFL1 cells; format: cell-based; details: Homo sapiens
# [3] = AUC (0 to infinity) in rat at 10 mg/kg, po; format: ADME, organism-based; parameters: dose 10 mg/kg, route oral, time infinity; details: in vivo
# In short: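 Male rats given a single dose, 5 mg/kg intravenously or 10 mg/kg orally. Plasma PK parameters were reported as mean ± SD: AUCt, AUC∞, Cmax, Tmax, T1/2, CL, Vss and oral bioavailability F.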
# [4] = Oral bioavailability in rat at 10 mg/kg; format: ADME, organism-based; details: in vivo
# [5] = target: RAC-alpha serine/threonine-protein kinase (Mus musculus) (UniProt P31750); experiment: Increase in AKT phosphorylation at Ser-473 residue in mouse AML-12 cells at 10 uM after 24 hrs by Western blot analysis; format: cell-based
# Chain of RAC-alpha serine/threonine-protein kinase (Mus musculus) (P31750 whole entry): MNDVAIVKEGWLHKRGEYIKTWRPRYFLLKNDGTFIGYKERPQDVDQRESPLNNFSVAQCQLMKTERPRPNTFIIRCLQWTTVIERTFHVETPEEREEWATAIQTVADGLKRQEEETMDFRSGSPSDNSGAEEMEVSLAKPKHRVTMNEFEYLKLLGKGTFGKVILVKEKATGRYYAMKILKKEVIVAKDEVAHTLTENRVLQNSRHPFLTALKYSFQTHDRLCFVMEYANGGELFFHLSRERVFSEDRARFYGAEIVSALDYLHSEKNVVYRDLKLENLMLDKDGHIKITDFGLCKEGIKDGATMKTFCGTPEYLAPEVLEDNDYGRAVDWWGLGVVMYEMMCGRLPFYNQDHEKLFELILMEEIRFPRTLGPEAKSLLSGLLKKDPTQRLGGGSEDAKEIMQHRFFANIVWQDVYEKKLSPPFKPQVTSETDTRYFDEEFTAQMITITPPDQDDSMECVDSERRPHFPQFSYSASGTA
# In short: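 AML12 hepatocytes challenged with palmitate, then exposed to 10 μM compound or vehicle (5 mM DCA as reference) for 24 h; p-Akt read by Western blot of cell lysates.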
# Mast cell = experiment: Inhibition of degranulation in IgE-labeled bone marrow-derived mast cells (unknown origin) assessed as reduction in beta-hexosaminidase release preincubated for 1 hr followed by HSA stimulation and measured after 15 mins; format: functional, cell-based
# HCT-116 [6] = experiment: Induction of apoptosis in human HCT116 cells assessed as increase in Bax expression at 10 to 50 uM after 24 hrs by Western blot analysis; format: functional, cell-based
# In short: (§1)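 HCT116 and RKO cells given a range of compound doses for 24 h; lysates probed by Western blot for apoptosis-related proteins (p53, BAX, BCLxL).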
# HCT-116 [7] = experiment: Induction of apoptosis in human HCT116 cells assessed as decrease in Bcl-XL expression at 10 to 50 uM after 24 hrs by Western blot analysis; format: functional, cell-based; in short: as §1
# RKO [8] = experiment: Induction of apoptosis in human RKO cells assessed as increase in cleaved-PARP expression at 10 to 50 uM after 24 hrs by Western blot analysis; format: functional, cell-based; in short: as §1
# HCT-116 [9] = experiment: Antiproliferative activity against human HCT116 cells up to 50 uM up to 72 hrs by CCK8 assay; format: functional, cell-based
# In short: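 HCT116 and RKO cells were treated with compound alone or with oxaliplatin and grown for 0–72 h. Viability was read by CCK-8 colorimetry at 450 nm.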
# RKO [10] = experiment: Inhibition of colony formation in human RKO cells at 10 to 50 […] after 7 days by crystal violet staining based assay; format: functional, cell-based
# In short: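 HCT116 and RKO cells seeded in 6-well plates and treated with compound for 7 days. Cells then fixed and stained with crystal violet to score colony formation.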
# HCT-116 [11] = experiment: Induction of apoptosis in human HCT116 cells after 24 hrs by Annexin V/propidium iodide staining based flow cytometry; format: functional, cell-based
# HCT-116 [12] = experiment: Induction of apoptosis in human HCT116 cells assessed as early apoptotic cells at 10 uM after 24 hrs by Annexin V/propidium iodide staining based flow cytometry (reference value: 4.36%); format: functional
# HCT-116 [13] = experiment: Induction of apoptosis in human HCT116 cells assessed as live cells at 25 uM after 24 hrs in presence of oxaliplatin by Annexin V/propidium iodide staining based flow cytometry (reference value: 57.3%); format: functional
# HCT-116 [14] = experiment: Induction of apoptosis in human HCT116 cells assessed as necrotic cells at 25 uM after 24 hrs in presence of oxaliplatin by Annexin V/propidium iodide staining based flow cytometry (reference value: 21.2%); format: functional
# HCT-116 [15] = experiment: Cell cycle arrest in human HCT116 cells assessed as accumulation at sub-G1 phase at 25 uM after 24 hrs in presence of oxaliplatin propidium iodide staining based flow cytometry (reference value: 25.1%); format: functional
# In short: (§2)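 HCT116 and RKO cells were treated with compound alone or with oxaliplatin for 24 h before harvest. Cells were stained with propidium iodide, and DNA content was analysed by flow cytometry. Cell-cycle phase populations, including sub-G1, are given as percentages.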
# RKO [16] = experiment: Induction of apoptosis in human RKO cells assessed as live cells at 25 uM after 24 hrs by Annexin V/propidium iodide staining based flow cytometry (reference value: 82.4%); format: functional
# RKO [17] = experiment: Induction of apoptosis in human RKO cells assessed as late apoptotic cells at 25 uM after 24 hrs by Annexin V/propidium iodide staining based flow cytometry (reference value: 7.42%); format: functional
# RKO [18] = experiment: Induction of apoptosis in human RKO cells assessed as necrotic cells at 25 uM after 24 hrs by Annexin V/propidium iodide staining based flow cytometry (reference value: 0.56%); format: functional
# RKO [19] = experiment: Induction of apoptosis in human RKO cells assessed as live cells at 50 uM after 24 hrs by Annexin V/propidium iodide staining based flow cytometry (reference value: 82.4%); format: functional
# RKO [20] = experiment: Induction of apoptosis in human RKO cells assessed as late apoptotic cells at 25 uM after 24 hrs in presence of oxaliplatin by Annexin V/propidium iodide staining based flow cytometry (reference value: 7.02%); format: functional
# RKO [21] = experiment: Induction of apoptosis in human RKO cells assessed as necrotic cells at 25 uM after 24 hrs in presence of oxaliplatin by Annexin V/propidium iodide staining based flow cytometry (reference value: 0.22%); format: functional
# RKO [22] = experiment: Cell cycle arrest in human RKO cells assessed as accumulation at S phase at 10 uM after 24 hrs propidium iodide staining based flow cytometry (reference value: 19.2%); format: functional
# RKO [23] = experiment: Cell cycle arrest in human RKO cells assessed as accumulation at G1/G0 phase at 25 uM after 24 hrs propidium iodide staining based flow cytometry (reference value: 39.9%); format: functional; in short: as §2
# RKO [24] = experiment: Cell cycle arrest in human RKO cells assessed as accumulation at sub-G1 phase at 50 uM after 24 hrs propidium iodide staining based flow cytometry (reference value: 17.6%); format: functional
# RKO [25] = experiment: Cell cycle arrest in human RKO cells assessed as accumulation at G2/M phase at 25 uM after 24 hrs in presence of oxaliplatin propidium iodide staining based flow cytometry (reference value: 39.2%); format: functional; in short: as §2
smiles,measurement,setting,value
Cl.O=C1c2ccccc2C(=O)c2c1cccc2-c1cnn(C2CCNCC2)c1,half-life at 1 µM,[1],> 1 h
same,Drug metabolism,[2],Metabolite_Detected
same,IC50,Cytochrome P450 2D6,> 50 µM
same,IC50,HFL1,36.5 µM
same,AUC(0-inf),[3],18500 ng·h/mL
same,bioavailability,[4],63.6%
same,Activity,[5],Active
same,inhibition,Mast cell,Dose-dependent effect
same,Activity,HCT-116 [6],Active
same,Activity,HCT-116 [7],Active
same,Activity,RKO [8],Active
same,Activity,HCT-116 [9],Active
same,inhibition,RKO [10],Active
same,Activity,HCT-116 [11],Dose-dependent effect
same,Activity,HCT-116 [12],2.9%
same,Activity,HCT-116 [13],44.6%
same,Activity,HCT-116 [14],25.9%
same,Activity,HCT-116 [15],36%
same,Activity,RKO [16],36.7%
same,Activity,RKO [17],39.4%
same,Activity,RKO [18],4.61%
same,Activity,RKO [19],9.59%
same,Activity,RKO [20],33.8%
same,Activity,RKO [21],5.07%
same,Activity,RKO [22],13.8%
same,Activity,RKO [23],13.7%
same,Activity,RKO [24],91.1%
same,Activity,RKO [25],19.2%
